Experimental data of several laboratories.
Each line is one published result; the experiments were not run side by side.
pH: 7.4

C=CC(=O)N1CC2(CCN(c3nc4c(c(-c5c(C)ccc6[nH]ncc56)c3C#N)C[C@H]3C[C@@H]4C3(C)C)C2)C1  logD: 4.4
N=C(CC(O)c1cc2c(F)cc(F)cc2c2cc(C(F)(F)F)ccc12)Nc1ccc(Br)cc1 (centres unmarked)  logD: 5.37
C[C@H](O)c1cnc(NS(=O)(=O)c2ccc(Cl)c(Cl)c2)nc1  logD (shake flask; aqueous buffer): 0.5
CNS(=O)(=O)c1ccc(Nc2ncc(C(F)(F)F)c([C@H]3CC[C@](C)(O)CC3)n2)c(C)c1  logD (shake flask; aqueous buffer; 1 h): 3.6
C[C@H](O)c1cnc(NS(=O)(=O)c2ccc(C(F)(F)F)c(Cl)c2)nc1  logD (shake flask; aqueous buffer): 0.4
CNS(=O)(=O)c1ccc(Nc2ncc(C(F)(F)F)c(N3CCC[C@](C)(O)C3)n2)c(C)c1  logD (shake flask; aqueous buffer; 1 h): 3.4
C[C@H](O)c1ccc(NS(=O)(=O)c2ccc(OCC3CCC3)c(Cl)c2)c2nn(C)cc12  logD (shake flask; aqueous buffer): 3.8
c1cc(-c2ccc3ncnc(Nc4ncco4)c3c2)nc(N2C[C@H]3C[C@@H]2CO3)n1  logD (shake flask; aqueous buffer): 3.1
O=C(O)c1ccc(NS(=O)(=O)c2ccc(Cl)c(Cl)c2)cc1  logD (shake flask; aqueous buffer): 0.6
CC(C)(N)COCC(=O)N1CCC[C@H](C(=O)NCc2nc(-c3ccc(C(F)(F)F)cc3)cs2)C1  logD (shake flask; aqueous buffer): 1.4
CNS(=O)(=O)c1ccc(Nc2ncc3cc(Cl)c(=O)n(C4CCCC4)c3n2)c(C)c1  logD (shake flask; aqueous buffer; 1 h): 3.8
C=CC(=O)N1CC2(CCN(c3nc4c(c(-c5cc(O)cc6ccccc56)c3F)COC(C)(C)C4)C2)C1  logD: 4.5
C[C@@H]1COCCN1c1cccc(-c2ccc3ncnc(Nc4ncco4)c3c2)c1  logD (shake flask; aqueous buffer): 4.2
C[C@H]1[C@@H](C(=O)NCc2nc(-c3ccc(C#N)cc3)cs2)CCCN1C(=O)[C@H]1CCC(=O)O1  logD (shake flask; aqueous buffer): 1.4
c1cc(-c2ccc3ncnc(Nc4ncco4)c3c2)cc(N2CC3(COC3)C2)c1  logD (shake flask; aqueous buffer): > 4
CCOCC(=O)N1CCC[C@H](C(=O)NCc2nc(-c3ccc(C#N)nc3)cs2)C1  logD (shake flask; aqueous buffer): 1
C=CC(=O)N1CC2(CCN(c3nc4c(c(-c5cc(O)cc6ccccc56)c3C)COC(C)(C)C4)C2)C1  logD: 4.3
Cc1ccc(Nc2ncnc3ccc(-c4cccc(N5CCOCC5)c4)cc23)cc1  logD (shake flask; aqueous buffer): > 4.1
CC(C)N=c1cc2n(-c3ccc(Cl)cc3)c3ccccc3nc-2cc1Nc1ccc(Cl)cc1  logD (shake flask; aqueous buffer): 5.76
CN1CCN(c2ccc(-c3ccc4nncc(Nc5ccc(OC(F)(F)F)cc5)c4c3)cc2)CC1  logD (shake flask; aqueous buffer): 5.1
O=[N+]([O-])c1ccc(Nc2ncnc3ccc(-c4cccc(N5CCOCC5)c4)cc23)cc1C(F)(F)F  logD (shake flask; aqueous buffer): > 3.4
Cc1ccc(Nc2cnnc3ccc(-c4ccc(N5CCCN(C)CC5)cc4)cc23)cn1  logD (shake flask; aqueous buffer): 3.3
Clc1cccc(Nc2ncnc3ccc(-c4cccc(N5CCOCC5)c4)cc23)c1  logD (shake flask; aqueous buffer): 5.3
N[C@@H](COCC(=O)N1CCC[C@H](C(=O)NCc2nc(-c3ccc(C(F)(F)F)cc3)cs2)C1)c1ccccc1  logD (shake flask; aqueous buffer): 3
CCN(CC)c1ccc(C=NNC(=O)c2ccccn2)c(O)c1  logD (shake flask; aqueous buffer; 24 h): 3.48
Clc1ccc(Nc2ncnc3ccc(-c4cccc(N5CCOCC5)c4)cc23)cc1  logD (shake flask; aqueous buffer): > 4.6
C=C1C[C@@]23CC[C@H]4[C@@](C)(CCC[C@@]4(C)C(=O)O[C@@H]4O[C@H](CO)[C@@H](O)[C@H](O)[C@H]4O)[C@@H]2CC[C@]1(O[C@@H]1O[C@H](CO)[C@@H](O)[C@H](O)[C@H]1O[C@@H]1O[C@H](CO)[C@@H](O)[C@H](O)[C@H]1O)C3  logD (shake flask; aqueous buffer): -1.51
NCCOCC(=O)N1CCC[C@H](C(=O)NCc2nc(-c3ccc(C(F)(F)F)cc3)cs2)C1  logD (shake flask; aqueous buffer): 0.47
C[C@H]1CN(c2cccc(-c3ccc4ncnc(Nc5ncco5)c4c3)c2)CCO1  logD (shake flask; aqueous buffer): > 4.3
